# According to ChEMBL document CHEMBL1141591, “Lipophilic modifications to dinucleoside polyphosphates and nucleotides that confer antagonist properties at the platelet P2Y12 receptor” (J Med Chem, 2008):
# Calls of active or inactive are those of the source. The calls are words filed in the database; no cut-off is given here.
# Assays:
# P2Y purinoceptor 1 [1] = biological target: T1, P2Y purinoceptor 1 (Homo sapiens, UniProt P47900); assay: Agonist activity at human recombinant P2Y1 receptor expressed in human 1321 cells at 100 uM by calcium mobilization assay; format: functional, cell-based
# Summary of the method: (§1)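 1321N1 human astrocytoma cells expressing the recombinant receptor were loaded with Fluo-3 AM (2.5 µM final) for 60 min at 25 °C. Assay buffer: KCl 10, NaCl 118, CaCl2 2.5, MgCl2 1, HEPES 20, glucose 10 mM, pH 7.4. Cells were washed and then stimulated with compound. Intracellular calcium was read as the change in fluorescence (FLIPR). Values are EC50 in µM. SR means 5–20% of maximal response at the top concentration, usually 100 µM. NR means no response.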
# P2Y purinoceptor 2 [2] = biological target: T2, P2Y purinoceptor 2 (Homo sapiens, UniProt P41231); assay: Agonist activity at P2Y2 receptor expressed in human 1321 cells at 100 uM by calcium mobilization assay; format: functional, cell-based; summary of the method: as §1
# P2Y purinoceptor 6 [3] = biological target: T3, P2Y purinoceptor 6 (Homo sapiens, UniProt Q15077); assay: Agonist activity at P2Y6 receptor expressed in human 1321 cells at 100 uM by calcium mobilization assay; format: functional, cell-based; summary of the method: as §1
# [4] = biological target: P2Y purinoceptor 4 (Homo sapiens) (UniProt P51582); assay: Agonist activity at P2Y4 receptor expressed in human 1321 cells at 100 uM by calcium mobilization assay; format: functional, cell-based
# [5] = biological target: P2Y purinoceptor 12 (Homo sapiens) (UniProt Q9H244); assay: Antagonist activity at P2Y12 receptor assessed as inhibition of ADP-induced human platelet aggregation by washed platelet assay at 100 uM; format: functional
# Summary of the method: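 Blood from healthy volunteers was anticoagulated with ACD and spun at 180g for 15 min to give PRP. Platelets were washed three times in HEPES-buffered saline, pH 7.4, with 0.2% BSA and 5 µM PGI2, then resuspended with 0.25 U/mL apyrase. The suspension held 1 mg/mL fibrinogen at 37 °C, stirred at 1000 rpm. Compound (usually 1 nM–100 µM) was added for 2 min, then ADP at EC90 (usually 1–10 µM). Optical aggregation was recorded for 8 min. IC50 came from a four-parameter logistic fit.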
# P2Y purinoceptor 6 [6] = biological target: T3, P2Y purinoceptor 6; assay: Agonist activity at P2Y6 receptor expressed in human 1321 cells by calcium mobilization assay; format: functional, cell-based; summary of the method: as §1
# P2Y purinoceptor 1 [7] = biological target: T1, P2Y purinoceptor 1; assay: Agonist at human recombinant P2Y1 receptor expressed in human 1321 cells by calcium mobilization assay; format: functional, cell-based; summary of the method: as §1
# P2Y purinoceptor 2 [8] = biological target: T2, P2Y purinoceptor 2; assay: Agonist activity at P2Y2 receptor expressed in human 1321 cells by calcium mobilization assay; format: functional, cell-based
# [9] = biological target: P2Y purinoceptor 12 (Homo sapiens) (UniProt Q9H244); assay: Antagonist activity at P2Y12 receptor assessed as inhibition of 2-MeS-ADP-induced human platelet aggregation; format: functional
# Summary of the method: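 Washed human platelets (ACD-anticoagulated blood, PGI2/apyrase washes) with 1 mg/mL fibrinogen at 37 °C, stirred. Concentration–response curves to 2-MeS-ADP were run alone and with antagonist at 1, 3, 10, 30 or 100 µM. Aggregation was read optically. Schild (Arunlakshana-Schild) analysis gave KB and slope.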
# [10] = biological target: P2Y purinoceptor 12 (Homo sapiens) (UniProt Q9H244); assay: Reversal of antagonist activity at P2Y12 receptor in human washed platelets pretreated at 50 uM for 3 mins before addition of 2-Me-S-ADP and fibrinogen; format: functional
# Summary of the method: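 Washed human platelets were incubated with 50 µM antagonist for 3 min at 37 °C without fibrinogen. One set was then stimulated directly with 2-MeS-ADP plus fibrinogen. The other set was centrifuged once, resuspended in drug-free medium, and then stimulated. Optical aggregation was monitored for 6–8 min.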
# T2 sequence (P41231 whole entry): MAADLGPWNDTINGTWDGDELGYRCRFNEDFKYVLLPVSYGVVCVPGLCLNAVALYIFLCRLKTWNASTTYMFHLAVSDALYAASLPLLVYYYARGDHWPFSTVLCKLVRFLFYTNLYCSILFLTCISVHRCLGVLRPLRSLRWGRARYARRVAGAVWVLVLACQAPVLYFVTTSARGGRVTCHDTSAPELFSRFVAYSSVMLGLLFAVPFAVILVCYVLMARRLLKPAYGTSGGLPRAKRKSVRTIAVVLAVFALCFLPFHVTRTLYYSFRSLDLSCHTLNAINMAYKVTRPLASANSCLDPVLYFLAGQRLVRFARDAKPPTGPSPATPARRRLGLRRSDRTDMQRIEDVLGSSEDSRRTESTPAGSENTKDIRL
# T3 sequence (Q15077 whole entry): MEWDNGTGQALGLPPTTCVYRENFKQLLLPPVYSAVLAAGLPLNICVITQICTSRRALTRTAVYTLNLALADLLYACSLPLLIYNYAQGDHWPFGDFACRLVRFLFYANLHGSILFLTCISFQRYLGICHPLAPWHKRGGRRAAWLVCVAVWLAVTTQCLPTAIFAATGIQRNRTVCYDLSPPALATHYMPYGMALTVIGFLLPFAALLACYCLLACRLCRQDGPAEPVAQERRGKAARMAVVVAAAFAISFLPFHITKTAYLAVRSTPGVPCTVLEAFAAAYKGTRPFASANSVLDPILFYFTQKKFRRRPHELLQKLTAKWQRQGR
# P2Y purinoceptor 4 (Homo sapiens), sequence (P51582 whole entry): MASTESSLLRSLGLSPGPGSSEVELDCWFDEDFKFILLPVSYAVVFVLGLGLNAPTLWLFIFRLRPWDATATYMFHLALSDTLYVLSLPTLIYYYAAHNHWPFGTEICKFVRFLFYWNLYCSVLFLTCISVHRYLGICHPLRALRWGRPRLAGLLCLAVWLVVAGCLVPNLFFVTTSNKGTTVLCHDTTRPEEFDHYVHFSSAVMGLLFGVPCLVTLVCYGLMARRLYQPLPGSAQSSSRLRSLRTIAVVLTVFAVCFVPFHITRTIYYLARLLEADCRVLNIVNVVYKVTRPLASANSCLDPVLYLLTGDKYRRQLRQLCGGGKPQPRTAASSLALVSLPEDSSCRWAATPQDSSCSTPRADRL
# P2Y purinoceptor 12 (Homo sapiens), sequence (Q9H244 whole entry): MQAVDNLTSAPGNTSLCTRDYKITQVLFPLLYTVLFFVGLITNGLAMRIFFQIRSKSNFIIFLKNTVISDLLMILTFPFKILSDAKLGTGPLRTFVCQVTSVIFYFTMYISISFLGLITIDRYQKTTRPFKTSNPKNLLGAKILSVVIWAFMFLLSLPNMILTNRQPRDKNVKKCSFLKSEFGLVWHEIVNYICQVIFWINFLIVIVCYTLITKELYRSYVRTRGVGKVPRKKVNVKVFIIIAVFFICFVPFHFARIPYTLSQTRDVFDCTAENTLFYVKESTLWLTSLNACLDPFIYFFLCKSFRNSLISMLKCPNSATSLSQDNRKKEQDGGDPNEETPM
# T1 sequence (P47900 whole entry): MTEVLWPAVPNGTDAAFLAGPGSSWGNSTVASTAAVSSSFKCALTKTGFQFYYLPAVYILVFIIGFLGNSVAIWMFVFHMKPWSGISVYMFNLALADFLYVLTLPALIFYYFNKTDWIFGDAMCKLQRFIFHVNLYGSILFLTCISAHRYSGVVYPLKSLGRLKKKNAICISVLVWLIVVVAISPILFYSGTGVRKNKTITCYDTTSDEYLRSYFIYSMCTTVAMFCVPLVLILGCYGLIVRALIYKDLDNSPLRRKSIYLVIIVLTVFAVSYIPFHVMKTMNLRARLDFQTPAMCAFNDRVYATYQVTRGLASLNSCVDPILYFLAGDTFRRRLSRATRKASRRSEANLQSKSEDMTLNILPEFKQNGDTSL
Activity (P2Y purinoceptor 1 [1]),Activity (P2Y purinoceptor 2 [2]),Activity (P2Y purinoceptor 6 [3]),Activity [4],Activity [5],EC50 (P2Y purinoceptor 6 [6]) [µM],inhibition [5] [%],EC50 (P2Y purinoceptor 1 [7]) [µM],EC50 (P2Y purinoceptor 2 [8]) [µM],Kb [9] [µM],Activity [10],Structure (SMILES)
inactive,inactive,inactive,inactive,–,–,–,–,–,–,–,"O=C(Nc1ccccc1)Nc1ncnc2c1ncn2[C@@H]1O[C@H](COP(=O)(O)O)C2OC(/C=C/c3ccccc3)OC21 (single isomer, unassigned)"
inactive,inactive,inactive,inactive,–,–,–,–,–,–,–,"CCCCCCNC(=O)Nc1ncnc2c1ncn2[C@@H]1O[C@H](COP(=O)(O)O)C2OC(C#Cc3ccccc3)OC21 (single isomer, unassigned)"
inactive,inactive,inactive,inactive,–,–,–,–,–,–,–,CCNC(=O)Nc1ncnc2c1ncn2[C@@H]1O[C@H](COP(=O)(O)O)[C@H]2OC(Cc3ccccc3)O[C@H]21 (stereo not given in full)
–,–,–,–,–,9.75,–,2.63,9.4,–,–,O=C(Nc1ccccc1)Nc1ncnc2c1ncn2[C@@H]1O[C@H](COP(=O)(O)OP(=O)(O)O)[C@@H](O)[C@H]1O
inactive,inactive,inactive,inactive,–,–,–,–,–,–,–,"CCNC(=O)Nc1ncnc2c1ncn2[C@@H]1O[C@H](COP(=O)(O)O)C2OC(/C=C/c3ccccc3)OC21 (single isomer, unassigned)"
inactive,inactive,inactive,inactive,–,–,–,–,–,–,–,"O=C(Nc1ncnc2c1ncn2[C@@H]1O[C@H](COP(=O)(O)O)C2OC(Cc3ccccc3)OC21)NC1CCCC1 (single isomer, unassigned)"
inactive,inactive,inactive,inactive,–,–,–,–,–,–,–,O=C(Nc1ccccc1)Nc1ncnc2c1ncn2[C@@H]1O[C@H](COP(=O)(O)O)[C@@H](O)[C@H]1O
inactive,inactive,inactive,inactive,–,–,–,–,–,–,–,"CCNC(=O)Nc1ncnc2c1ncn2[C@@H]1O[C@H](COP(=O)(O)O)C2O[C@H](/C=C/c3ccccc3)OC21 (single isomer, unassigned)"
inactive,inactive,inactive,inactive,–,–,–,–,–,–,–,CCCCCCNC(=O)Nc1ncnc2c1ncn2[C@@H]1O[C@H](COP(=O)(O)O)[C@H]2OC(Cc3ccccc3)O[C@H]21 (stereo not given in full)
inactive,inactive,inactive,inactive,–,–,–,–,–,–,–,CCNC(=O)Nc1ncnc2c1ncn2[C@@H]1O[C@H](COP(=O)(O)O)[C@H]2OC(c3ccccc3)O[C@H]21 (stereo not given in full)
inactive,inactive,inactive,inactive,–,–,–,–,–,–,–,"O=C(Nc1ccccc1)Nc1ncnc2c1ncn2[C@@H]1O[C@H](COP(=O)(O)O)C2OC(C#Cc3ccccc3)OC21 (single isomer, unassigned)"
inactive,inactive,inactive,inactive,–,–,–,–,–,–,–,O=C(Nc1ccccc1)Nc1ncnc2c1ncn2[C@@H]1O[C@H](COP(=O)(O)O)[C@H]2OC(Cc3ccccc3)O[C@H]21 (stereo not given in full)

# The remaining lines, values behind:
Structure (SMILES),Activity (P2Y purinoceptor 1 [1]),Activity (P2Y purinoceptor 2 [2]),Activity (P2Y purinoceptor 6 [3]),Activity [4],Activity [5],EC50 (P2Y purinoceptor 6 [6]) [µM],inhibition [5] [%],EC50 (P2Y purinoceptor 1 [7]) [µM],EC50 (P2Y purinoceptor 2 [8]) [µM],Kb [9] [µM],Activity [10]
"CCCCCCNC(=O)Nc1ncnc2c1ncn2[C@@H]1O[C@H](COP(=O)(O)O)C2OC(/C=C/c3ccccc3)OC21 (single isomer, unassigned)",inactive,inactive,inactive,inactive,–,–,–,–,–,–,–
O=c1ccn([C@@H]2O[C@H](COP(=O)(O)OP(=O)(O)OP(=O)(O)OP(=O)(O)OC[C@@H]3O[C@H](n4ccc(=O)[nH]c4=O)[C@@H](O)[C@H]3O)[C@@H](O)[C@H]2O)c(=O)[nH]1,inactive,–,–,–,inactive,18.6,–,–,–,–,–
Nc1ncnc2c1ncn2[C@@H]1O[C@H](COP(=O)(O)O)[C@H]2O[C@@H](Cc3ccccc3)O[C@H]21,inactive,inactive,inactive,inactive,–,–,47,–,–,–,–
Nc1ncnc2c1ncn2[C@@H]1O[C@H](COP(=O)(O)O)[C@H]2O[C@@H](c3ccccc3)O[C@H]21,inactive,inactive,inactive,inactive,–,–,75,–,–,–,–
O=c1ccn([C@@H]2O[C@H](COP(=O)(O)OP(=O)(O)OP(=O)(O)OC[C@@H]3O[C@H](n4ccc(=O)[nH]c4=O)[C@@H](O)[C@H]3O)[C@@H](O)[C@H]2O)c(=O)[nH]1,inactive,–,–,–,inactive,0.4,–,–,13.5,–,–
CCCC1O[C@@H]2[C@H](O1)[C@@H](COP(=O)(O)OP(=O)(O)OP(=O)(O)OP(=O)(O)OC[C@@H]1O[C@H](n3ccc(=O)[nH]c3=O)[C@@H](O)[C@H]1O)O[C@H]2n1ccc(=O)[nH]c1=O (stereo not given in full),inactive,–,–,–,–,30,44,–,0.098,–,–
Nc1ncnc2c1ncn2[C@@H]1O[C@H](COP(=O)(O)OP(=O)(O)O)[C@H]2O[C@@H](Cc3ccccc3)O[C@H]21,–,–,inactive,–,–,–,–,4.39,13.9,–,–
Nc1ncnc2c1ncn2[C@@H]1O[C@H](COP(=O)(O)O)[C@H]2OC(/C=C/c3ccccc3)O[C@H]21 (stereo not given in full),inactive,inactive,inactive,inactive,–,–,–,–,–,–,–
Nc1ncnc2c1ncn2[C@@H]1O[C@H](COP(=O)(O)OP(=O)(O)OP(=O)(O)OP(=O)(O)OC[C@@H]2O[C@H](n3cnc4c(N)ncnc43)[C@@H](O)[C@H]2O)[C@@H](O)[C@H]1O,–,–,inactive,–,–,–,63,0.426,0.072,–,–
O=c1ccn([C@@H]2O[C@H](COP(=O)(O)OP(=O)(O)OP(=O)(O)OP(=O)(O)OC[C@@H]3O[C@H](n4ccc(=O)[nH]c4=O)[C@H]4OC(Cc5ccccc5)O[C@H]43)[C@H]3OC(Cc4ccccc4)O[C@H]32)c(=O)[nH]1 (stereo not given in full),inactive,–,> 5%,–,–,–,–,–,14.6,0.249,Active
O=c1ccn([C@@H]2O[C@H](COP(=O)(O)OP(=O)(O)OP(=O)(O)OC[C@@H]3O[C@H](n4ccc(=O)[nH]c4=O)[C@@H](O)[C@H]3O)[C@H]3OC(Cc4ccccc4)O[C@H]32)c(=O)[nH]1 (stereo not given in full),inactive,inactive,–,–,–,0.154,–,–,–,–,–
Nc1ncnc2c1ncn2[C@@H]1O[C@H](COP(=O)(O)O)[C@H]2OC(C#Cc3ccccc3)O[C@H]21 (stereo not given in full),inactive,inactive,inactive,inactive,–,–,–,–,–,–,–
